Columns and labels:
PC-3 [1] = assay: Induction of apoptosis in human PC3 cells assessed as loss of mitochondrial membrane potential at 30 uM after 24 hrs by rhodamine-123-staining based FACS analysis (reference value: 5 % ); format: functional
Outline: (§1)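 Cells (MCF-7 or PC-3) exposed to indicated concentrations for 24 h; rhodamine-123 (5 µM) added 1 h before end. Cells collected, PBS-washed; fluorescence of 10,000 events read in FL-1 by flow cytometry, loss of mitochondrial potential scored as decreased intensity.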

[2] = Cytotoxicity against human PC3 cells assessed as cell growth inhibition after 6 hrs by MTT assay; format: functional; conditions: PC-3, 6 h
[3] = molecular target: T1, Phosphatidylinositol 4,5-bisphosphate 3-kinase catalytic subunit alpha isoform (Homo sapiens, UniProt P42336); assay: Inhibition of PI3Kalpha in human PC3 cells assessed as suppression of akt phosphorylation at Ser-473 residue at 30 uM Western blot analysis; format: cell-based; conditions: PC-3
[4] = Downregulation of PI3Kdelta expression in human PC3 cells at 30 uM by Western blot analysis; format: functional, cell-based; conditions: PC-3
Outline: (§2)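 MCF-7 or PC-3 cells (2 × 10^6) treated with compound, lysed (1 × 10^6 cells) in cold NP-40 buffer with protease inhibitors 30 min on ice, 12,000 g 10 min 4 °C. 50 µg protein per lane on SDS-PAGE, PVDF transfer, 5% milk block, primary antibody 2 h, HRP secondary 1 h, ECL on film; β-actin internal control.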

[5] = Cytotoxicity against human PC3 cells assessed as cell growth inhibition after 24 hrs by MTT assay; format: functional; conditions: PC-3, 24 h
[6] = Cytotoxicity against human PC3 cells assessed as cell growth inhibition after 12 hrs by MTT assay; format: functional; conditions: PC-3, 12 h
[7] = Downregulation of PI3Kbeta expression in human PC3 cells at 30 uM by Western blot analysis; format: functional, cell-based; conditions: PC-3; outline: as §2
Mus musculus [8] = assay: Toxicity in Swiss mouse implanted with Swiss mouse EAC cells assessed as body weight at 70 mg/kg, ip administered for 1 to 9 days measured on day 12 (reference value: 28.4 g); format: organism-based, Ehrlich; conditions: in vivo
PC-3 [9] = assay: Induction of cell cycle arrest in human PC3 cells assessed as accumulation at G2 phase at 30 uM after 24 hrs by propidium iodide-staining based FACS analysis (reference value: 17 %); format: functional
Outline: (§3)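 MCF-7 or PC-3 cells treated at indicated concentrations for 24 h, pelleted, PBS-washed, fixed in ice-cold 70% ethanol overnight at 4 °C. RNase 0.2 mg/mL 1 h at 37 °C, propidium iodide 10 µg/mL 30 min dark. 10,000 events (FL2-A vs FL2-W) by flow cytometry; fractions in apoptosis/sub-G1, G1, S, G2-M.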

Mus musculus [10] = assay: Toxicity in Swiss mouse implanted with Swiss mouse EAC cells assessed as mortality at 70 mg/kg, ip administered for 1 to 9 days measured on day 12; format: organism-based, Ehrlich; conditions: in vivo
Outline: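 1×10^7 EAC cells injected intraperitoneally into Swiss mice on day 0. Mice randomized next day: treated groups n=7, saline control n=10 (0.2 ml i.p.). Dosing i.p. days 1–9. Sacrifice on day 12; ascitic fluid collected from the peritoneal cavity. % tumor growth inhibition from total tumor cell count versus control. Body weight and mortality tracked.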

PC-3 [11] = assay: Induction of cell cycle arrest in human PC3 cells assessed as accumulation at G2 phase at 10 uM after 24 hrs by propidium iodide-staining based FACS analysis (reference value: 17 %); format: functional; outline: as §3
Mus musculus [12] = assay: Toxicity in Swiss mouse implanted with Swiss mouse EAT cells assessed as body weight at 25 mg/kg, ip administered for 1 to 9 days measured on day 1 (reference value: 21.6 g); format: organism-based; conditions: in vivo
MCF7 [13] = assay: Induction of cell cycle arrest in human MCF7 cells assessed as accumulation at G2 phase at 10 uM after 24 hrs by propidium iodide-staining based FACS analysis (reference value: 20 %); format: functional; outline: as §3
[14] = Anticancer activity against Swiss mouse EAT cells implanted in Swiss mouse assessed as tumor growth inhibition at 15 mg/kg, ip administered for 1 to 9 days measured on day 13 relative to control; format: functional; conditions: read-out: TGI
Outline: (§4)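 Solid tumor: 1 × 10^7 EAC cells (harvested from 8-10 day ascitic Swiss mice) injected intramuscularly into right thigh of male Swiss mice, day 0; randomized next day (n=7 treated, 10 control). Dosing i.p. days 1-9; saline 0.2 ml control, 5-FU 22 mg/kg reference.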

MCF7 [15] = assay: Induction of cell cycle arrest in human MCF7 cells assessed as accumulation at S phase at 30 uM after 24 hrs by propidium iodide-staining based FACS analysis (reference value: 30 %); format: functional; outline: as §3
MCF7 [16] = assay: Induction of cell cycle arrest in human MCF7 cells assessed as accumulation at G1 phase at 20 uM after 24 hrs by propidium iodide-staining based FACS analysis (reference value: 50 %); format: functional; outline: as §3
Mus musculus [17] = assay: Toxicity in Swiss mouse implanted with Swiss mouse EAT cells assessed as body weight at 25 mg/kg, ip administered for 1 to 9 days measured on day 13 (reference value: 24.1 g); format: organism-based; conditions: in vivo
[18] = Downregulation of PI3Kgamma expression in human MCF7 cells at 30 uM by Western blot analysis; format: functional, cell-based; outline: as §2
[19] = Anticancer activity against Swiss mouse EAC cells implanted in Swiss mouse assessed as tumor growth inhibition at 25 mg/kg, ip administered for 1 to 9 days measured on day 12 relative to control; format: functional; conditions: Ehrlich, read-out: TGI
Outline: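 Swiss mice given 1 × 10^7 EAC cells i.p. on day 0, randomized next day (treated n=7, control n=10). Compound given i.p. days 1-9; saline control (0.2 ml i.p.), 5-fluorouracil 20 mg/kg i.p. reference. Sacrificed day 12; ascitic fluid collected; % TGI from total peritoneal tumor cell count versus control.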

[20] = Anticancer activity against Swiss mouse EAT cells implanted in Swiss mouse assessed as tumor growth inhibition at 25 mg/kg, ip administered for 1 to 9 days measured on day 13 relative to control; format: functional; conditions: read-out: TGI; outline: as §4
Mus musculus [21] = assay: Toxicity in Swiss mouse implanted with Swiss mouse EAT cells assessed as body weight at 15 mg/kg, ip administered for 1 to 9 days measured on day 9 (reference value: 22.8 g); format: organism-based; conditions: in vivo
MCF7 [22] = assay: Induction of cell cycle arrest in human MCF7 cells assessed as accumulation at G1 phase at 30 uM after 24 hrs by propidium iodide-staining based FACS analysis (reference value: 50 %); format: functional; outline: as §3
[23] = molecular target: T1, Phosphatidylinositol 4,5-bisphosphate 3-kinase catalytic subunit alpha isoform; conditions: MCF7, 30 uM
MCF7 [24] = assay: Induction of apoptosis in human MCF7 cells assessed as loss of mitochondrial membrane potential at 30 uM after 24 hrs by rhodamine-123-staining based FACS analysis (reference value: 7 % ); format: functional; outline: as §1
MCF7 [25] = assay: Induction of cell cycle arrest in human MCF7 cells assessed as apoptotic cells at 30 uM after 24 hrs by propidium iodide-staining based FACS analysis (reference value: 8 %); format: functional; outline: as §3
Mus musculus [26] = assay: Toxicity in Swiss mouse implanted with Swiss mouse EAT cells assessed as body weight at 25 mg/kg, ip administered for 1 to 9 days measured on day 5 (reference value: 22.6 g); format: organism-based; conditions: in vivo
Mus musculus [27] = assay: Toxicity in Swiss mouse implanted with Swiss mouse EAT cells assessed as body weight at 15 mg/kg, ip administered for 1 to 9 days measured on day 5 (reference value: 22.6 g); format: organism-based; conditions: in vivo

T1 sequence (P42336 whole entry, canonical isoform): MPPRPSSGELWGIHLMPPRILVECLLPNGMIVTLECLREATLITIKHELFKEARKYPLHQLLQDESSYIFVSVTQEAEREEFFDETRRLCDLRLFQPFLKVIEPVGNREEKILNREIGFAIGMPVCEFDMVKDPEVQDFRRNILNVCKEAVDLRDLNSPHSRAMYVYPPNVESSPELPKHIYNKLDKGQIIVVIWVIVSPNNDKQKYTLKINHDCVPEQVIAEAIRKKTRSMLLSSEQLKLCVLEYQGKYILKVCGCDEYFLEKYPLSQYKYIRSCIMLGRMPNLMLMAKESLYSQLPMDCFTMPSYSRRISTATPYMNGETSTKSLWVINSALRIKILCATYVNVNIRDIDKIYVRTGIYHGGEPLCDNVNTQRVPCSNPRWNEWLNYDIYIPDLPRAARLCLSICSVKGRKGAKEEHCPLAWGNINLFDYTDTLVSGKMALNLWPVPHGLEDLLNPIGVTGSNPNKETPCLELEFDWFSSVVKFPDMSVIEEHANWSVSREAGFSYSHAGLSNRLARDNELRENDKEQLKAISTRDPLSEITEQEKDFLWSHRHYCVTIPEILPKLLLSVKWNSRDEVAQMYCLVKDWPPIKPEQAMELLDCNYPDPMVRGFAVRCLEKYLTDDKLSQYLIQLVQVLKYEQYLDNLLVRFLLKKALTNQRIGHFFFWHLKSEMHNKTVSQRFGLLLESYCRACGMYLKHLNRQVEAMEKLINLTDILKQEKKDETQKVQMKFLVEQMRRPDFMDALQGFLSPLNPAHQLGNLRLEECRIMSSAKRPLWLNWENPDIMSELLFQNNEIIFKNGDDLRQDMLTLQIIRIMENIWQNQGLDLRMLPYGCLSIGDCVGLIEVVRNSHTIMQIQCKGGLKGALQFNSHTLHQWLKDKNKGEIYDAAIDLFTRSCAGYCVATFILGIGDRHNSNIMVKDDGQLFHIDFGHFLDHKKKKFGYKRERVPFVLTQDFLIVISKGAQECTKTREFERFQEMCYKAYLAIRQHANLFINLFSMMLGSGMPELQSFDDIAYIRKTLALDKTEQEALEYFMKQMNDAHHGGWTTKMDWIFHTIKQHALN

Compound: N#CCc1ccc(Nc2ncnc3ccc(-c4cncc5ccccc45)cc23)cc1
- Activity (PC-3 [1]): 18%
- GI50 [2]: 567 µM
- inhibition [3]: 50%
- Activity [4]: 32%
- GI50 [5]: 28 µM
- GI50 [6]: 189 µM
- Activity [7]: 42%
- Activity (Mus musculus [8]): 24.33 g
- Activity (PC-3 [9]): 12%
- Activity (Mus musculus [10]): Non-Toxic
- Activity (PC-3 [11]): 3%

Compound: N#CCc1ccc(Nc2ncnc3ccc(-c4ccc5[nH]ccc5c4)cc23)cc1
- Activity (Mus musculus [12]): 20.14 g
- Activity (MCF7 [13]): 1%
- inhibition in vivo at 15 mg/kg [14]: 34.3%
- Activity (MCF7 [15]): 53%
- Activity (MCF7 [16]): 51%
- Activity (Mus musculus [17]): 21.81 g
- Activity [18]: 6%
- inhibition in vivo at 25 mg/kg [19]: 62%
- inhibition in vivo at 25 mg/kg [20]: 36.5%
- Activity (Mus musculus [21]): 20.71 g
- Activity (MCF7 [22]): 44%
- inhibition [23]: 80%
- Activity (MCF7 [24]): 20%
- Activity (MCF7 [25]): 37%
- Activity (Mus musculus [26]): 20.61 g
- Activity (Mus musculus [27]): 20 g

From ChEMBL document CHEMBL3868583, “6-Aryl substituted 4-(4-cyanomethyl) phenylamino quinazolines as a new class of isoform-selective PI3K-alpha inhibitors” (Eur J Med Chem, 2016)
